Assay results taken from ChEMBL document CHEMBL1759902, “Synthesis and structure-activity relationship of N-(2-arylethyl) isoquinoline derivatives as human scavenger receptor CD36 antagonists” (Eur J Med Chem, 2011).
Calls of active or inactive are those of the source. The calls are words filed in the database; no cut-off is given here. Non-standard residues stand in square brackets, D forms with d. Residues, ends and D or L forms follow the SMILES beside them. dTrp(2-Me) = Cc1[nH]c2ccccc2c1C[C@@H](N)C(=O)O

How the values were obtained:
Platelet glycoprotein 4 [1] = biological target: T1, Platelet glycoprotein 4 (Homo sapiens, UniProt P16671); assay: Antagonist activity at human CD36-oxLDL binding at 10 ug/mL after 2 hrs by ELISA
Platelet glycoprotein 4 [2] = biological target: T1, Platelet glycoprotein 4; assay: Antagonist activity at human CD36 expressed in insect Sf9 cells assessed as inhibition of DiL-acetylated LDL uptake at 10 ug/ml after 5 hrs by fluorometric analysis; assay type: functional
How it was run: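 Sf9 cells in Grace's medium with 10% heat-inactivated FBS at 27 °C, plated at 6.0×10⁵ cells/well, infected 1 h with recombinant hCD36 or wild-type baculovirus, then refed. After two days, washed into Grace/0.5% BSA. Compound added from DMSO for 1 h at 27 °C, then DiI-AcLDL.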

Platelet glycoprotein 4 [3] = biological target: T1, Platelet glycoprotein 4; assay: Antagonist activity at human CD36-oxLDL binding after 2 hrs by ELISA
How it was run: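 Plate wells coated with oxLDL at 4 °C for 8–12 h, washed with PBS and blocked in PBS/1% BSA for 1–2 h at 4 °C. His-tagged CD36 or vector control protein added for 1 h at 4 °C, then compound or hexarelin, incubated 2 h.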

Platelet glycoprotein 4 [4] = biological target: T1, Platelet glycoprotein 4; assay: Antagonist activity at human CD36-oxLDL binding at 10 uM after 2 hrs by ELISA

T1 sequence (P16671 whole entry): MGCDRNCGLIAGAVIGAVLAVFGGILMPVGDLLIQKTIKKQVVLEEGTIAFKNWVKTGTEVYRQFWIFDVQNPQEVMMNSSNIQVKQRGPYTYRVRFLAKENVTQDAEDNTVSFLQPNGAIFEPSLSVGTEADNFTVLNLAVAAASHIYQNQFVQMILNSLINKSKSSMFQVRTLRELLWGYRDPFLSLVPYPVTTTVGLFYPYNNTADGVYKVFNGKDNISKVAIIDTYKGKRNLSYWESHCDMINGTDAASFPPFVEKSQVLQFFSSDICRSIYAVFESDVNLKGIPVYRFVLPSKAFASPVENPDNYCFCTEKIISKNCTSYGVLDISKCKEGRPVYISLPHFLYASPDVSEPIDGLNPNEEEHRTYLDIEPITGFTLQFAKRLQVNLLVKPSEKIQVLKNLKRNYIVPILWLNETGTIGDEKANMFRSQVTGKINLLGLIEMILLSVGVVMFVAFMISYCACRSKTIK

| SMILES | inhibition (Platelet glycoprotein 4 [1]) | inhibition (Platelet glycoprotein 4 [2]) | IC50 (Platelet glycoprotein 4 [3]) | inhibition (Platelet glycoprotein 4 [4]) |
| --- | --- | --- | --- | --- |
| COc1cc2cc[n+](CCc3cccc(F)c3)cc2cc1OC | 20.9% | – | – | – |
| COc1cc2cc[n+](CCc3ccccc3)cc2cc1OC | 10% | – | – | – |
| COc1cc2c[n+](CCc3ccc(Cl)cc3)ccc2cc1O | < 10% | – | – | – |
| COc1ccc(CC[n+]2ccc3ccc(OC)c(O)c3c2)cc1 | < 10% | – | – | – |
| COc1ccc2cc[n+](CCc3ccccc3)cc2c1 | 47.4% | – | – | – |
| COc1cc2cc[n+](CCc3ccc(Cl)cc3)cc2cc1OC | < 10% | – | – | – |
| Oc1ccc2cc[n+](CCc3ccccc3)cc2c1 | < 10% | – | – | – |
| COc1ccc(CC[n+]2ccc3cc(O)c(OC)cc3c2)cc1 | 76.3% | Active | – | – |
| COc1cc2c[n+](CCc3cccc(Cl)c3)ccc2cc1O | 33.6% | – | – | – |
| COc1ccc2cc[n+](CCc3ccccc3)cc2c1O | 77.9% | Active | 0.633 µM | – |
| COc1ccc2cc[n+](CCc3ccccc3)cc2c1OC | < 10% | – | – | – |
| Oc1ccc2cc[n+](CCc3cccc(C(F)(F)F)c3)cc2c1 | 48.4% | Active | 3.39 µM | – |
| COc1ccc2cc[n+](CCc3ccc(Cl)cc3)cc2c1OC | 25.4% | – | – | – |
| COc1cc2c[n+](CCc3cccc(F)c3)c(O)cc2cc1O | < 10% | – | – | – |

Next, values leading:

| inhibition (Platelet glycoprotein 4 [1]) | inhibition (Platelet glycoprotein 4 [2]) | IC50 (Platelet glycoprotein 4 [3]) | inhibition (Platelet glycoprotein 4 [4]) | SMILES |
| --- | --- | --- | --- | --- |
| 29.6% | – | – | – | COc1ccc2cc[n+](CCc3ccc(F)cc3)cc2c1O |
| 52.1% | Active | 6.9 µM | – | COc1ccc2cc[n+](CCc3cccc(F)c3)cc2c1OC |
| < 10% | – | – | – | COc1cc2c[n+](CCc3ccccc3C)c(O)cc2cc1O |
| – | – | – | 37.6% | Cc1[nH]c2ccccc2c1C[C@@H](NC(=O)[C@@H](N)Cc1c[nH]cn1)C(=O)N[C@@H](C)C(=O)N[C@@H](Cc1c[nH]c2ccccc12)C(=O)N[C@H](Cc1ccccc1)C(=O)N[C@@H](CCCCN)C(N)=O (H-H[dTrp(2-Me)]AW[dF]K-NH2) |
| 42.4% | Active | 5.99 µM | – | COc1cc2c[n+](CCc3ccc(F)cc3)ccc2cc1O |
| 28.6% | – | – | – | COc1ccc(CC[n+]2ccc3cc(OC)c(OC)cc3c2)cc1 |
| 31% | – | – | – | COc1cc2c[n+](CCc3ccccc3)ccc2cc1O |
| 28.7% | – | – | – | COc1ccc(CC[n+]2ccc3ccc(O)cc3c2)cc1 |
| < 10% | – | – | – | COc1cc2cc[n+](CCc3cccc(C(F)(F)F)c3)cc2cc1OC |
| 46.6% | Active | 4.36 µM | – | COc1ccc2cc[n+](CCc3ccccc3C)cc2c1OC |
| 11.5% | – | – | – | COc1ccc2cc[n+](CCc3ccccc3C)cc2c1O |
| 21.7% | – | – | – | Oc1ccc2cc[n+](CCc3ccccc3F)cc2c1 |
| 33.2% | – | – | – | COc1cc2c[n+](CCc3cccc(Cl)c3)c(O)cc2cc1O |
